According to ChEMBL document CHEMBL1156240, “Papyriferic acid derivatives as reversal agents of multidrug resistance in cancer cells” (Bioorg Med Chem, 2010):

Legend:
KB = experiment: Cytotoxicity against human KB cells after 48 hrs by MTT assay; assay type: functional, cell-based
[1] = Cytotoxicity against human multidrug-resistant KB-C2 cells after 48 hrs by MTT assay; assay type: functional, cell-based; conditions: KB-C2, 48 h
Procedure, shortened: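 Seeded 5 × 10³ cells/well, preincubated 24 h, then compounds at 2, 10, 50, 100 µg/mL in medium (0.5% DMSO final) for 48 h. MTT 0.5 mg/mL for 4 h, formazan dissolved in DMSO, OD 540 nm; IC50 relative to vehicle controls.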

Row | SMILES | IC50 (KB) | IC50 [1]
1 | C=CCOC(=O)CC(=O)O[C@@H]1CC[C@]2(C)[C@H]3C[C@@H](OC(C)=O)[C@@H]4[C@@H]([C@]5(C)CC[C@H](C(C)(C)O)O5)CC[C@@]4(C)[C@]3(C)CC[C@H]2C1(C)C | 34.8 µM | 48.3 µM
2 | CCOC(=O)CC(=O)O[C@@H]1CC[C@]2(C)[C@H]3CC[C@@H]4[C@@H]([C@]5(C)CC[C@H](C(C)(C)O)O5)CC[C@@]4(C)[C@]3(C)CC[C@H]2C1(C)C | > 100 µM | > 100 µM
3 | CC(=O)O[C@@H]1C[C@@H]2[C@@]3(C)CC[C@@H](OC(=O)CC(=O)NCc4ccccc4)C(C)(C)[C@@H]3CC[C@@]2(C)[C@]2(C)CC[C@H]([C@]3(C)CC[C@H](C(C)(C)O)O3)[C@@H]12 | 31.9 µM | 33.2 µM
4 | CC(=O)O[C@@H]1C[C@@H]2[C@@]3(C)CC[C@@H](OC(=O)CC(=O)NCc4ccccc4)C(C)(C)[C@@H]3CC[C@@]2(C)[C@]2(C)CC[C@H]([C@]3(C)CC[C@H](C(C)(C)OC(=O)C(=O)NCc4ccccc4)O3)[C@@H]12 | > 100 µM | > 100 µM
5 | CC(=O)O[C@@H]1C[C@@H]2[C@@]3(C)CC[C@@H](OC(=O)CC(=O)Nc4ccccc4)C(C)(C)[C@@H]3CC[C@@]2(C)[C@]2(C)CC[C@H]([C@]3(C)CC[C@H](C(C)(C)OC(=O)C(=O)Nc4ccccc4)O3)[C@@H]12 | > 100 µM | > 100 µM
6 | CCCCCOC(=O)CC(=O)O[C@@H]1CC[C@]2(C)[C@H]3CC[C@@H]4[C@@H]([C@]5(C)CC[C@H](C(C)(C)O)O5)CC[C@@]4(C)[C@]3(C)CC[C@H]2C1(C)C | > 100 µM | > 100 µM
7 | CC(C)OC(=O)CC(=O)O[C@@H]1CC[C@]2(C)[C@H]3CC[C@@H]4[C@@H]([C@]5(C)CC[C@H](C(C)(C)O)O5)CC[C@@]4(C)[C@]3(C)CC[C@H]2C1(C)C | > 100 µM | > 100 µM
8 | CCCOC(=O)CC(=O)O[C@@H]1CC[C@]2(C)[C@H]3C[C@@H](OC(C)=O)[C@@H]4[C@@H]([C@]5(C)CC[C@H](C(C)(C)O)O5)CC[C@@]4(C)[C@]3(C)CC[C@H]2C1(C)C | 27.8 µM | 67.8 µM
9 | COc1ccc(OC)c(NC(=O)CC(=O)O[C@@H]2CC[C@]3(C)[C@H]4C[C@@H](OC(C)=O)[C@@H]5[C@@H]([C@]6(C)CC[C@H](C(C)(C)OC(=O)C(=O)Nc7cc(OC)ccc7OC)O6)CC[C@@]5(C)[C@]4(C)CC[C@H]3C2(C)C)c1 | > 100 µM | > 100 µM
10 | CC(=O)O[C@@H]1C[C@@H]2[C@@]3(C)CC[C@@H](OC(=O)CC(=O)OC(C)C)C(C)(C)[C@@H]3CC[C@@]2(C)[C@]2(C)CC[C@H]([C@]3(C)CC[C@H](C(C)(C)O)O3)[C@@H]12 | 74.6 µM | > 100 µM
11 | COc1ccc(CCN(C)CCCC(C#N)(c2ccc(OC)c(OC)c2)C(C)C)cc1OC (configuration not stated) | – | > 100 µM
12 | COc1ccc(OC)c(NC(=O)CC(=O)O[C@@H]2CC[C@]3(C)[C@H]4C[C@@H](OC(C)=O)[C@@H]5[C@@H]([C@]6(C)CC[C@H](C(C)(C)O)O6)CC[C@@]5(C)[C@]4(C)CC[C@H]3C2(C)C)c1 | > 100 µM | > 100 µM
13 | COc1cccc2c1C(=O)c1c(O)c3c(c(O)c1C2=O)C[C@@](O)(C(C)=O)C[C@@H]3O[C@H]1C[C@H](N)[C@H](O)[C@H](C)O1 [DAUNORUBICIN] | 0.64 µM | 16.2 µM
14 | CCCCNC(=O)CC(=O)O[C@@H]1CC[C@]2(C)[C@H]3C[C@@H](OC(C)=O)[C@@H]4[C@@H]([C@]5(C)CC[C@H](C(C)(C)O)O5)CC[C@@]4(C)[C@]3(C)CC[C@H]2C1(C)C | 24.9 µM | 24.4 µM
15 | COc1cc2c(c(OC)c1OC)-c1ccc(OC)c(=O)cc1[C@@H](NC(C)=O)CC2 [COLCHICINE] | – | 10.9 µM
16 | CC(=O)O[C@@H]1C[C@@H]2[C@@]3(C)CC[C@@H](OC(=O)CC(=O)OCc4ccccc4)C(C)(C)[C@@H]3CC[C@@]2(C)[C@]2(C)CC[C@H]([C@]3(C)CC[C@H](C(C)(C)O)O3)[C@@H]12 | 43.7 µM | > 100 µM
17 | CCCCCOC(=O)CC(=O)O[C@@H]1CC[C@]2(C)[C@H]3C[C@@H](OC(C)=O)[C@@H]4[C@@H]([C@]5(C)CC[C@H](C(C)(C)O)O5)CC[C@@]4(C)[C@]3(C)CC[C@H]2C1(C)C | 45.4 µM | > 100 µM
18 | CCCCCCCCCNC(=O)CC(=O)O[C@@H]1CC[C@]2(C)[C@H]3C[C@@H](OC(C)=O)[C@@H]4[C@@H]([C@]5(C)CC[C@H](C(C)(C)O)O5)CC[C@@]4(C)[C@]3(C)CC[C@H]2C1(C)C | 42.8 µM | > 100 µM
19 | CC(=O)O[C@@H]1C[C@@H]2[C@@]3(C)CC[C@@H](OC(=O)CC(=O)Nc4ccccc4)C(C)(C)[C@@H]3CC[C@@]2(C)[C@]2(C)CC[C@H]([C@]3(C)CC[C@H](C(C)(C)O)O3)[C@@H]12 | 28.3 µM | 26.2 µM

Row | SMILES | IC50 (KB) | IC50 [1]
20 | CCCCOC(=O)CC(=O)O[C@@H]1CC[C@]2(C)[C@H]3C[C@@H](OC(C)=O)[C@@H]4[C@@H]([C@]5(C)CC[C@H](C(C)(C)O)O5)CC[C@@]4(C)[C@]3(C)CC[C@H]2C1(C)C | 40.8 µM | > 100 µM
21 | CCCCCNC(=O)CC(=O)O[C@@H]1CC[C@]2(C)[C@H]3C[C@@H](OC(C)=O)[C@@H]4[C@@H]([C@]5(C)CC[C@H](C(C)(C)O)O5)CC[C@@]4(C)[C@]3(C)CC[C@H]2C1(C)C | 38.3 µM | 38.3 µM
22 | CC(=O)O[C@@H]1C[C@@H]2[C@@]3(C)CC[C@@H](OC(=O)CC(=O)NC(C)(C)C)C(C)(C)[C@@H]3CC[C@@]2(C)[C@]2(C)CC[C@H]([C@]3(C)CC[C@H](C(C)(C)OC(=O)C(=O)NC(C)(C)C)O3)[C@@H]12 | > 100 µM | > 100 µM
23 | CCCCOC(=O)CC(=O)O[C@@H]1CC[C@]2(C)[C@H]3CC[C@@H]4[C@@H]([C@]5(C)CC[C@H](C(C)(C)O)O5)CC[C@@]4(C)[C@]3(C)CC[C@H]2C1(C)C | > 100 µM | > 100 µM
24 | CC(=O)O[C@@H]1C[C@@H]2[C@@]3(C)CC[C@@H](OC(=O)CC(=O)OCC(C)C)C(C)(C)[C@@H]3CC[C@@]2(C)[C@]2(C)CC[C@H]([C@]3(C)CC[C@H](C(C)(C)O)O3)[C@@H]12 | 33.3 µM | > 100 µM
25 | CCCCCCOC(=O)CC(=O)O[C@@H]1CC[C@]2(C)[C@H]3CC[C@@H]4[C@@H]([C@]5(C)CC[C@H](C(C)(C)O)O5)CC[C@@]4(C)[C@]3(C)CC[C@H]2C1(C)C | > 100 µM | > 100 µM
26 | CCCCCCCOC(=O)CC(=O)O[C@@H]1CC[C@]2(C)[C@H]3C[C@@H](OC(C)=O)[C@@H]4[C@@H]([C@]5(C)CC[C@H](C(C)(C)O)O5)CC[C@@]4(C)[C@]3(C)CC[C@H]2C1(C)C | > 100 µM | > 100 µM
27 | CCCCCCCCCNC(=O)CC(=O)O[C@@H]1CC[C@]2(C)[C@H]3C[C@@H](OC(C)=O)[C@@H]4[C@@H]([C@]5(C)CC[C@H](C(C)(C)OC(=O)C(=O)NCCCCCCCCC)O5)CC[C@@]4(C)[C@]3(C)CC[C@H]2C1(C)C | > 100 µM | > 100 µM
28 | CCCCCCOC(=O)CC(=O)O[C@@H]1CC[C@]2(C)[C@H]3C[C@@H](OC(C)=O)[C@@H]4[C@@H]([C@]5(C)CC[C@H](C(C)(C)O)O5)CC[C@@]4(C)[C@]3(C)CC[C@H]2C1(C)C | 70.7 µM | > 100 µM
29 | CCCCCCCCOC(=O)CC(=O)O[C@@H]1CC[C@]2(C)[C@H]3C[C@@H](OC(C)=O)[C@@H]4[C@@H]([C@]5(C)CC[C@H](C(C)(C)O)O5)CC[C@@]4(C)[C@]3(C)CC[C@H]2C1(C)C | > 100 µM | > 100 µM
30 | CC(=O)O[C@@H]1C[C@@H]2[C@@]3(C)CC[C@@H](OC(=O)CC(=O)OC(C)(C)C)C(C)(C)[C@@H]3CC[C@@]2(C)[C@]2(C)CC[C@H]([C@]3(C)CC[C@H](C(C)(C)O)O3)[C@@H]12 | 31.5 µM | > 100 µM
31 | CCCCCNC(=O)CC(=O)O[C@@H]1CC[C@]2(C)[C@H]3C[C@@H](OC(C)=O)[C@@H]4[C@@H]([C@]5(C)CC[C@H](C(C)(C)OC(=O)C(=O)NCCCCC)O5)CC[C@@]4(C)[C@]3(C)CC[C@H]2C1(C)C | > 100 µM | > 100 µM
32 | CCCCCCCOC(=O)CC(=O)O[C@@H]1CC[C@]2(C)[C@H]3CC[C@@H]4[C@@H]([C@]5(C)CC[C@H](C(C)(C)O)O5)CC[C@@]4(C)[C@]3(C)CC[C@H]2C1(C)C | > 100 µM | > 100 µM
33 | CC(C)COC(=O)CC(=O)O[C@@H]1CC[C@]2(C)[C@H]3CC[C@@H]4[C@@H]([C@]5(C)CC[C@H](C(C)(C)O)O5)CC[C@@]4(C)[C@]3(C)CC[C@H]2C1(C)C | 97 µM | > 100 µM
34 | CCCOC(=O)CC(=O)O[C@@H]1CC[C@]2(C)[C@H]3CC[C@@H]4[C@@H]([C@]5(C)CC[C@H](C(C)(C)O)O5)CC[C@@]4(C)[C@]3(C)CC[C@H]2C1(C)C | 60.3 µM | > 100 µM
35 | CCOC(=O)CC(=O)O[C@@H]1CC[C@]2(C)[C@H]3C[C@@H](OC(C)=O)[C@@H]4[C@@H]([C@]5(C)CC[C@H](C(C)(C)O)O5)CC[C@@]4(C)[C@]3(C)CC[C@H]2C1(C)C | 39.1 µM | 64.3 µM
36 | CCCCCCCCOC(=O)CC(=O)O[C@@H]1CC[C@]2(C)[C@H]3CC[C@@H]4[C@@H]([C@]5(C)CC[C@H](C(C)(C)O)O5)CC[C@@]4(C)[C@]3(C)CC[C@H]2C1(C)C | > 100 µM | > 100 µM
37 | CCCNC(=O)CC(=O)O[C@@H]1CC[C@]2(C)[C@H]3C[C@@H](OC(C)=O)[C@@H]4[C@@H]([C@]5(C)CC[C@H](C(C)(C)O)O5)CC[C@@]4(C)[C@]3(C)CC[C@H]2C1(C)C | 46.1 µM | 40.8 µM
